Where no end group is shown, it is not given here.

As a reminder, the stoichiometry N is the number of molecules, sites or subunits per partner or assembly.

The test system of assay [1] is human islets. As to the kind of experiment: 15N2-arginine tracer study in human islets. It counts as cell-based. To be noted: 15N2(guanidino)-L-arginine 72 h, cytokines 24 h, n=4 donors. The gist of the method: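 Human islets (150 in 2 ml) incubated 72 h with 15N2(guanidino)-L-arginine at 200 mg/L in RPMI with 5.5 mM glucose and 5% human A/B serum. Cytokine mix: TNF-α 10 ng/ml, IL-1β 10 ng/ml, IFNγ 100 ng/ml. Mass isotopomer distributions were corrected for natural abundance, normalized to tracer uptake, and expressed relative to PBS control set to 1.0.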

The subject of assay [2] is β-cells in human islet grafts. As to the kind of experiment: β-cell death in human islet grafts. The conditions noted are these: donor islets pre-treated before transplantation; grafts excised day 2. The format is in vivo. An outline of the steps:
(§1)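 Donor islets were pre-treated overnight at 37 °C with vehicle (1% DMSO), 5 µM compound, or 5 µM plus 1 mM PAA. Medium was RPMI uptake medium with 11 mM glucose, 10% serum and 0.1% Tween 80 (pH 6.0). Islets were washed and held 24 h in fresh media. Male NOD-SCID mice (10–12 wk) received single i.p. STZ 200 mg/kg. 500 islets went under the kidney capsule 24–48 h after blood glucose ≥300 mg/dl.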

A further assay has as its system GK. The conditions noted are these: cited from earlier work.
The test system of assay [3] is human islets. As to the kind of experiment: Viability of human islets. It counts as cell-based. An outline of the steps: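 Human islets were cultured in PIM(S) with 5% human A/B serum and infected for PC knockdown 24 h before treatment, 72 h in total. Medium carried 1 mM argininosuccinate; cytokines were TNF-α 10, IL-1β 10 and IFNγ 100 ng/ml. AnnexinV/7AAD flow cytometry was run 48 h after cytokines. Positive cells lay ≥2 s.d. outside unstained sample means.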

The next assay has as its system diabetic NOD-SCID mice. The format is in vivo, mouse. The conditions noted are these: 500 pre-treated human islets in diabetic NOD-SCID mice, up to 53 days. An outline of the steps: as §1
Assay [4] concerns human islets. As to the kind of experiment: NO levels by flow cytometry. It counts as cell-based. An outline of the steps:
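Islets were held 72 h in 33 mM versus 5.8 mM glucose. NO was read 24 h after cytokine treatment. For each replicate, 50 islets were dispersed in accutase at 37 °C, rinsed in PBS, and stained with DAF-FM 30 min at 37 °C. Mean FITC intensity by flow cytometry was normalized to PBS control set to 1.0.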
Background: In flow cytometry, cells or beads pass a laser one at a time.

For assay [5], the system named is human islets. As to the kind of experiment: Steady state urea quantification by GC-MS, human islets. The format is cell-based.
The test system of the next assay is GLS. As to the kind of experiment: GLS activity readout. It counts as cell-based. To be noted: islets, readout of GLS activity, n=2 human donors.
Assay [6] deals with T1, recombinant human glucokinase (GK, hexokinase IV) (human, UniProt P35557 1-465).
T1 sequence (looked up): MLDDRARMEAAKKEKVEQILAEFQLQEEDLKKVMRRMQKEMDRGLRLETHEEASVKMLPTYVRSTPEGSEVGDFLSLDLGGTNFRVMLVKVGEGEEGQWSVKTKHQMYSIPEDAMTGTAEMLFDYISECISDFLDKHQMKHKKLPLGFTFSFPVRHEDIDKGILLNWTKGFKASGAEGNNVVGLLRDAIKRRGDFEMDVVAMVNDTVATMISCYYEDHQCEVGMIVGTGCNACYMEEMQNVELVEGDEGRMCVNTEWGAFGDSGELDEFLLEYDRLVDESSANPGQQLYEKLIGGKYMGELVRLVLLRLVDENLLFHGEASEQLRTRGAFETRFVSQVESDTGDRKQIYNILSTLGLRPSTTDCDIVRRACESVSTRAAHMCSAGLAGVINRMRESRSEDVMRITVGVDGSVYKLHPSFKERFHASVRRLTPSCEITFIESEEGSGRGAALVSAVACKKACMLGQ
As to the kind of experiment: ITC. (In general: Isothermal titration calorimetry measures the heat released or taken up as one component is titrated into another.)

The mark [7] stands for this setting: PC-depleted human islets, cytokines, AS 1 mM, n=4 experiments, 2 donors.
Where [8] appears, read: human islets, inflammatory cytokines, AS 1 mM, n=3 donors.

As to `CS(=O)(=O)c1ccc([C@@H](CC2CCCC2)C(=O)Nc2nccs2)cc1` [RO0281675], in the assay on human islets [1], the “15N2 enrichment in urea (M+2) / ureagenesis” value was “ureagenesis was not altered”. Further, the “β-cell death in islet grafts” value in assay [2] is “ineffective”. For the same molecule, the “effect on GK affinity for glucose, allosteric activation” value in the assay with GK was “significantly augments the enzyme’s affinity for glucose”. For the same molecule, in the assay on human islets [3] (human islets, TNF-α, IL-1β and IFNγ 48 h, n=6 donors (Fig. 1c)), the “viability / protection from cytokine-induced death” value is “does not protect human islets from cytokine-induced death”. The “hyperglycemia reversal (blood glucose)” value with diabetic NOD-SCID mice is listed as “ineffective”.
Regarding `COC[C@H](C)Oc1cc(O[C@@H](C)Cc2ccccc2)cc(C(=O)Nc2ccc(C(=O)O)cn2)c1` [GKA50], in the assay with human islets [4] (inflammatory cytokines 24 h, DAF-FM), the NO levels result was “These differences were further recapitulated with a second, structurally distinct allosteric GKA”. In addition, the urea levels result in the assay with human islets [5] (human islets, inflammatory cytokines 24 h) is listed as “These differences were further recapitulated with a second, structurally distinct allosteric GKA”.
`OC[C@H]1OC(O)[C@H](O)[C@@H](O)[C@@H]1O` (some centres unmarked) [glucose]: the “NO levels, glucotoxicity” value in the assay on human islets [4] (33 mM glucose 72 h vs 5.8 mM glucose) is on record as “enhances NO levels”. For the same molecule, the “urea levels, glucotoxicity” value with human islets [5] (human islets, 33 mM glucose 72 h vs 5.8 mM glucose) is recorded as “reduces urea”.
For `O=C(Cc1ccccc1)Nc1nnc(CCSCCc2nnc(NC(=O)Cc3ccccc3)s2)s1` [BPTES, Bis-2-(5-phenylacetamido-1,3,4-thiadiazol-2-yl)ethyl sulfide], the “urea levels with BPTES” value in the assay with human islets [5] (islets, n=2 human donors) is “does not affect islet urea levels”. Also, the “glutamate/glutamine (glu/gln) ratio” value with GLS is listed as “reduce the ratio of glutamate/glutamine”.
As for `NC(=NCCC[C@H](N)C(=O)O)N[C@@H](CC(=O)O)C(=O)O` [AS, argininosuccinic acid], the “urea levels with argininosuccinate, PC knockdown” value in the assay on human islets [5] (setting [7]) is on record as “rescues urea levels”. The “urea levels, AS dose response” value with human islets [5] (human islets, 10–200 µM AS) was “had no effect on urea levels”. Also, the “urea levels with argininosuccinate” value with human islets [5] (setting [8]) is given as “sufficient to increase urea levels”. Besides, the “viability with argininosuccinate, PC knockdown” value with human islets [3] (setting [7]) is “protects against inflammation toxicity”. The viability with argininosuccinate result in the assay with human islets [3] (setting [8]) is “rescue the viability of human islets undergoing inflammation”.

B1: BAD BH3 SAHBA SD (hydrocarbon stapled peptide modeled after the phospho-BAD BH3 helix) (peptide)
chain: NLWAAQRYGRELRRMDDEFVDSFKK
modifications: staple (positions not given here); not fully specified
Consider B1, for which the “stoichiometry N” value in assay [6] turned out to be 1.
